In ChEMBL document CHEMBL3112441, “Synthesis, anticonvulsant activity and molecular properties prediction of dialkyl 1-(di(ethoxycarbonyl)methyl)-2,6-dimethyl-4-substituted-1,4-dihydropyridine-3,5-dicarboxylates” (Eur J Med Chem, 2014):

Key:
Rattus norvegicus [1] = test: Anticonvulsant activity in Wistar albino rat assessed as protection against subcutaneous pentylenetetrazole-induced seizures by measuring latency period at 10 mg/kg, po pretreated for 1 hr followed by pentylenetetrazole challenge measured over 300 secs (reference value: 72 +/- 2 secs); type: functional
Rattus norvegicus [2] = test: Anticonvulsant activity in Wistar albino rat assessed as protection against maximal electroshock-induced electroconvulsive seizures at 10 mg/kg, po pretreated for 1 hr followed by maximal electroshock challenge relative to control; type: functional
Procedure, shortened: (§1)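 Adult male Wistar rats (150–250 g), six per group, dosed orally 10 mg/kg as suspension in 0.5% sodium carboxymethylcellulose; vehicle control. After 1 h, maximal electroshock of 150 mA for 0.2 s was given via corneal electrodes. Duration of hind limb extension was recorded, and its abolition or reduction was taken as the anticonvulsant index. Values are mean ± SEM, n = 6, analysed by one-way ANOVA with Dunnett's test.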

Rattus norvegicus [3] = test: Anticonvulsant activity in Wistar albino rat assessed as protection against maximal electroshock-induced seizures by measuring duration of limb extension at 10 mg/kg, po pretreated for 1 hr followed by maximal electroshock challenge (reference value: 16 +/- 1 secs); type: functional; procedure, shortened: as §1
Rattus norvegicus [4] = test: Anticonvulsant activity in Wistar albino rat assessed as protection against […] at 10 mg/kg, po pretreated for 1 hr followed by pentylenetetrazole challenge measured over 300 secs relative to control; type: functional
Mus musculus = test: Toxicity in Swiss albino mouse up to 100 mg/kg, po measured over 7 days; type: organism-based; set-up: dose 100 mg/kg, route oral; settings: in vivo, 168 h
Procedure, shortened: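 Acute oral toxicity followed OECD-425. Swiss albino mice (18–20 g), 5 per group, were dosed orally at different levels and observed for death over seven days.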

Rattus norvegicus [5] = test: Anticonvulsant activity in Wistar albino rat assessed as protection against maximal electroshock-induced seizures by measuring duration of limb extension at 30 mg/kg, po pretreated for 1 hr followed by maximal electroshock challenge (reference value: 16 +/- 1 secs); type: functional
Rattus norvegicus [6] = test: Anticonvulsant activity in Wistar albino rat assessed as protection against maximal electroshock-induced electroconvulsive seizures at 30 mg/kg, po pretreated for 1 hr followed by maximal electroshock challenge relative to control; type: functional
Rattus norvegicus [7] = test: Anticonvulsant activity in Wistar albino rat assessed as protection against subcutaneous pentylenetetrazole-induced seizures by measuring latency period at 30 mg/kg, po pretreated for 1 hr followed by pentylenetetrazole challenge measured over 300 secs (reference value: 72 +/- 2 secs); type: functional
Rattus norvegicus [8] = test: Anticonvulsant activity in Wistar albino rat assessed as protection against subcutaneous pentylenetetrazole-induced mortality at 30 mg/kg, po pretreated for 1 hr followed by pentylenetetrazole challenge relative to control; type: functional
Rattus norvegicus [9] = test: Anticonvulsant activity in Wistar albino rat assessed as protection against subcutaneous pentylenetetrazole-induced mortality at 5 mg/kg, ip pretreated for 1 hr followed by pentylenetetrazole challenge measured over 300 secs relative to control; type: functional; settings: sc
Rattus norvegicus [10] = test: Anticonvulsant activity in Wistar albino rat assessed as protection against subcutaneous pentylenetetrazole-induced seizures by measuring latency period at 5 mg/kg, ip pretreated for 1 hr followed by pentylenetetrazole challenge measured over 300 secs (reference value: 72 +/- 2 secs); type: functional

Structure (SMILES)	Time (Rattus norvegicus [1])	Activity (Rattus norvegicus [2])	Time (Rattus norvegicus [3])	mortality at 10 mg/kg (Rattus norvegicus [4])	Activity (Mus musculus)	Time (Rattus norvegicus [5])	Activity (Rattus norvegicus [6])	Time (Rattus norvegicus [7])	mortality at 30 mg/kg (Rattus norvegicus [8])	mortality at 5 mg/kg (Rattus norvegicus [9])	Time (Rattus norvegicus [10])
CCOC(=O)C(C(=O)OCC)N1C(C)=C(C(=O)OC)C(/C=C/c2ccccc2)C(C(=O)OC)=C1C	268 s	41.6%	9 s	100%	Non-toxic						
COC(=O)C1=C(C)NC(C)=C(C(=O)OC)C1c1ccccc1[N+](=O)[O-] [NIFEDIPINE]						7 s	56.8%	215 s	33.3%		
CCOC(=O)C(C(=O)OCC)N1C(C)=C(C(=O)OC)C(c2ccccc2)C(C(=O)OC)=C1C	>300 s	25%	12 s	33.3%	Non-toxic						
CCOC(=O)C1=C(C)N(C(C(=O)OCC)C(=O)OCC)C(C)=C(C(=O)OCC)C1c1ccccc1	283 s	16.6%	13 s	0%	Non-toxic						
CCOC(=O)C(C(=O)OCC)N1C(C)=C(C(=O)OC)C(Cc2ccccc2)C(C(=O)OC)=C1C	285 s	14.5%	14 s	33.3%	Non-toxic						
CCOC(=O)C1=C(C)N(C(C(=O)OCC)C(=O)OCC)C(C)=C(C(=O)OCC)C1Cc1ccccc1	265 s	10.4%	14 s	66.6%	Non-toxic						
CN1C(=O)CN=C(c2ccccc2)c2cc(Cl)ccc21 [DIAZEPAM]										66.6%	266 s
CCOC(=O)C1=C(C)N(C(C(=O)OCC)C(=O)OCC)C(C)=C(C(=O)OCC)C1CCc1ccccc1	246 s	8.3%	15 s	33.3%	Non-toxic						
CCOC(=O)C(C(=O)OCC)N1C(C)=C(C(=O)OC)C(CCc2ccccc2)C(C(=O)OC)=C1C	>300 s	20.8%	13 s	66.6%	Non-toxic						
CCOC(=O)C1=C(C)N(C(C(=O)OCC)C(=O)OCC)C(C)=C(C(=O)OCC)C1/C=C/c1ccccc1	>300 s	22.9%	12 s	0%	Non-toxic						
CCOC(=O)C(C(=O)OCC)N1C(C)=C(C(=O)OC)CC(C(=O)OC)=C1C	126 s	14.5%	13 s	0%	Non-toxic						
CCOC(=O)C(C(=O)OCC)N1C(C)=C(C(=O)OC)C(c2ccccc2[N+](=O)[O-])C(C(=O)OC)=C1C	295 s	39.6%	10 s	0%	Non-toxic						
CCOC(=O)C1=C(C)N(C(C(=O)OCC)C(=O)OCC)C(C)=C(C(=O)OCC)C1c1ccccc1[N+](=O)[O-]	230 s	22.9%	12 s	0%	Non-toxic						
O=C1NC(=O)C(c2ccccc2)(c2ccccc2)N1 [PHENYTOIN]						6 s	62.5%				
CCOC(=O)C1=C(C)N(C(C(=O)OCC)C(=O)OCC)C(C)=C(C(=O)OCC)C1/C=C/c1ccc([N+](=O)[O-])cc1	>300 s	50%	8 s	0%	Non-toxic						
CCOC(=O)C1=C(C)N(C(C(=O)OCC)C(=O)OCC)C(C)=C(C(=O)OCC)C1	192 s	41.6%	9 s	0%	Non-toxic						
CCOC(=O)C(C(=O)OCC)N1C(C)=C(C(=O)OC)C(/C=C/c2ccc([N+](=O)[O-])cc2)C(C(=O)OC)=C1C	>300 s	52.1%	7 s	0%	Non-toxic						
